PfGluPho inh – PfG6PD (Plasmodium falciparum) enzyme inhibition; inhibition, % at 20 µM; PfGluPho enzyme, NADPH resazurin-diaphorase fluorescence; AID 504690; actives 0.78% (n = 350,000);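 active means inhibition reaching at least a set limit at 20 µM in the primary screen, cut at about 59% in these data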;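 further: 0% = DMSO wells with substrate and 100% = DMSO wells lacking glucose-6-phosphate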
Exocytosis inh – blocks lytic granule exocytosis; TALL-104 LAMP-1 surface exposure, flow cytometry; cells stimulated with thapsigargin and PMA; inhibition, % at 10 µM; actives 0.66% (n = 360,000); AID 651702;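 active means inhibition above about 55%, limit read from the data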
ABHD5 PLIN5 PPI – blocks binding of human ABHD5 to perilipin-5 | inhibition, % at 4 µM | actives 0.78% (n = 360,000) | Split G. princeps luciferase complementation, luminescence, 4 h | Q00G26+Q8WTS1;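 active means inhibition above the mean inhibition across every tested compound plus 3 SD, cut at about 22% in these data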;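 further: 0% = DMSO only wells and the 100% control is not disclosed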
Target sequence (Q00G26 whole entry, looked up): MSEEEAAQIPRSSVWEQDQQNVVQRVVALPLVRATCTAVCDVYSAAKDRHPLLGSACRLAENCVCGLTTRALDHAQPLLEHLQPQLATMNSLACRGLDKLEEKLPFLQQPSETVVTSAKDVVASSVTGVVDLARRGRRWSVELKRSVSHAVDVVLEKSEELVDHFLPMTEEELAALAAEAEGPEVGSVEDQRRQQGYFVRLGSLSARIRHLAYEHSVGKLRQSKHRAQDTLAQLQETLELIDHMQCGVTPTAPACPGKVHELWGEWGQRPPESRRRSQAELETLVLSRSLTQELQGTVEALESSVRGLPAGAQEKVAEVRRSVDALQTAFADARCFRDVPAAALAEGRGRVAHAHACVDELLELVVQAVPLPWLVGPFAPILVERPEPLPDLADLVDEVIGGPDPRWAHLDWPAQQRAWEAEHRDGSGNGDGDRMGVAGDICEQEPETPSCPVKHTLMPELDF
Target sequence (Q8WTS1 whole entry, looked up): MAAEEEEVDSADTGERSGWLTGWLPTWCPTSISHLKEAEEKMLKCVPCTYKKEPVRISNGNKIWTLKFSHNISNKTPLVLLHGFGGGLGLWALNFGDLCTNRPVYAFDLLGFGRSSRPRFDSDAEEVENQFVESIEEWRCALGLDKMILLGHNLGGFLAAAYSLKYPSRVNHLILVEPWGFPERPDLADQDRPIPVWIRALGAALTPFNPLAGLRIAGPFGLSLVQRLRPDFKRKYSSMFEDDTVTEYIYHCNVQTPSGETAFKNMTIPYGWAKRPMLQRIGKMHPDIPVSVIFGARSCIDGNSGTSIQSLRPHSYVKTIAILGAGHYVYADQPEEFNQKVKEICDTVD
HKDC1 inh – inhibitors of human hexokinase HKDC1 | inhibition, % at 20 µM | Q2TB90 | actives 0.16% (n = 340,000) | recombinant HKDC1, G6PDH/diaphorase resazurin coupled fluorescence;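 active means inhibition above about 35% when tested at 20 µM, limit read from the data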;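 further: plate controls were DMSO wells with enzyme for no effect and DMSO wells lacking enzyme for full effect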
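Test system: recombinant HKDC1 (HK5) hexokinase enzyme, produced in-house; Amount: enzyme 5 µg/mL final; Buffer or medium: Tris pH 8.0 buffer with MgCl2, Tween-20, BSA, BME; Reagent: glucose and ATP substrates; Doses: 20 µM test compound, 1% DMSO; Incubation: 90 min reaction incubation at room temperature, dark; Detection: resorufin fluorescence at 613 nm.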
PfGluPho conf – confirmation of Plasmodium falciparum G6PD inhibitors; shares compounds with PfGluPho inh; recombinant PfGluPho, NADPH-diaphorase-resazurin fluorescence; inhibition, % at 20 µM; actives 34% (n = 2,400); AID 504753;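 active means inhibition of at least 50% at 20 µM in any single replicate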;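 further: 0% = DMSO with substrate and 100% = DMSO lacking glucose-6-phosphate substrate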
Diaph ctr 10uM – inhibits diaphorase or oxidizes, flagging false PfG6PD hits | shares compounds with PfGluPho inh | diaphorase-coupled resazurin reduction, fluorescence, NADPH 10 uM | inhibition, % at 20 µM | actives 39% (n = 820) | AID 504862;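 active means average inhibition reaching 50% or more with the compound at 20 µM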;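 further: resorufin red fluorescence formed as diaphorase reduces resazurin using NADPH; 0% = DMSO with enzyme and 100% = DMSO without enzyme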
Diaph ctr 30uM – counter-screen for P. falciparum G6PD inhibitors: diaphorase inhibitors, oxidizers | shares compounds with PfGluPho inh | Diaphorase/resazurin coupled assay, resorufin fluorescence, 30 uM NADPH | inhibition, % at 20 µM | actives 29% (n = 820) | AID 504863;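 active means inhibition averaging 50% or more, tested at 20 µM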;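 further: 0% = DMSO with enzyme and 100% = DMSO wells lacking diaphorase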
* = called active by the depositor. Most compounds without a hit are left out; they make up all but 2.2% or so of the library.

`O=C(Nc1ccc(Cl)cc1)c1ccc(-n2cccn2)c([N+](=O)[O-])c1` gave PfGluPho inh 70*, Exocytosis inh 0, ABHD5 PLIN5 PPI -5, HKDC1 inh -2 and PfGluPho conf 15.
Cc1ccc2c(c1)[nH]c1c(N3CCN(Cc4ccccc4)CC3)ncnc12 was read as PfGluPho inh 61*, Exocytosis inh -2, ABHD5 PLIN5 PPI 1, HKDC1 inh 3 and PfGluPho conf -22.
Screening COc1ccc(OC)c(NC2c3ncccc3C(=O)N2Cc2ccco2)c1 (configuration not stated) returned PfGluPho inh 0, Exocytosis inh -1, ABHD5 PLIN5 PPI 1 and HKDC1 inh -2.
Screening Cc1cc(C)c(C)c(S(=O)(=O)N2CCC(C(=O)Nc3ccc(S(=O)(=O)N4CCOCC4)cc3)CC2)c1C returned PfGluPho inh 9, Exocytosis inh -12, ABHD5 PLIN5 PPI -6 and HKDC1 inh 1.
For CCSc1nc2cc(C(=O)OC)ccc2c(=O)n1CC the results were PfGluPho inh -7, Exocytosis inh 0, ABHD5 PLIN5 PPI -2 and HKDC1 inh 1.
Screening O=[N+]([O-])c1cc(-c2ccc(C(=S)N3CCOCC3)o2)ccc1Cl returned PfGluPho inh 69*, Exocytosis inh 35, ABHD5 PLIN5 PPI -35, HKDC1 inh 14 and PfGluPho conf 41.
Screening CCCNC(=O)NNC(=O)c1ccc(F)cc1 returned PfGluPho inh -4, Exocytosis inh 5, ABHD5 PLIN5 PPI -5 and HKDC1 inh -9.
For O=C1NC(=O)C(c2ccccc2)(C2CCCC2)N1 (configuration not stated) the results were PfGluPho inh 1, Exocytosis inh -5, ABHD5 PLIN5 PPI 20 and HKDC1 inh -2.
For COc1ccc(N(CC(=O)NCc2ccco2)S(=O)(=O)c2ccccc2)cc1 the results were PfGluPho inh -16, Exocytosis inh -8, ABHD5 PLIN5 PPI 4 and HKDC1 inh -12.
Screening O=C(N=Nc1c(O)[nH]c2ccccc12)c1ccccc1NS(=O)(=O)c1cccs1 returned PfGluPho inh 62*, Exocytosis inh -6, ABHD5 PLIN5 PPI 8, HKDC1 inh 4 and PfGluPho conf 12.
For Cc1ccc(C(=O)Nc2ncc([N+](=O)[O-])s2)cc1 the results were PfGluPho inh 99*, Exocytosis inh -10, ABHD5 PLIN5 PPI -12, HKDC1 inh 10, PfGluPho conf 85*, Diaph ctr 10uM 76* and Diaph ctr 30uM 63*.
Screening O=C1OCCN1C(=O)[C@H]1[C@H](c2ccccc2)C(c2ccccc2)=NN1c1ccc(Br)cc1 returned PfGluPho inh 23, Exocytosis inh 2, ABHD5 PLIN5 PPI -5 and HKDC1 inh 0.
Cc1ccc(C(=O)N2CCCC2(C)C(=O)NCC(C)C)cc1F (configuration not stated) was read as Exocytosis inh -3 and ABHD5 PLIN5 PPI 4.
`c1ccc2oc(-c3nn4c(Cn5cnc6ccccc65)nnc4s3)cc2c1` gave PfGluPho inh 15, Exocytosis inh -1, ABHD5 PLIN5 PPI 2 and HKDC1 inh -1.
NNC(=O)CNC(=O)Nc1n[nH]c(=S)s1 was read as Exocytosis inh -12 and ABHD5 PLIN5 PPI -13.
COc1cc(NC(=O)c2cc(OC)c(OC)c(OC)c2)cc(-n2cnnn2)c1 was read as PfGluPho inh 14, Exocytosis inh -4, ABHD5 PLIN5 PPI -4 and HKDC1 inh 3.
For CN(NS(=O)(=O)c1ccc([N+](=O)[O-])cc1)c1ccccc1 the results were PfGluPho inh 82*, Exocytosis inh -3, ABHD5 PLIN5 PPI -8, PfGluPho conf 55*, Diaph ctr 10uM 91* and Diaph ctr 30uM 85*.
Screening CC1=C(C(=O)OCc2ccccc2)C(c2cccnc2)n2nnnc2N1 (configuration not stated) returned PfGluPho inh 61*, Exocytosis inh 2, ABHD5 PLIN5 PPI -1, HKDC1 inh 2 and PfGluPho conf 31.
For O=C(CCCOc1ccc(Cl)cc1Cl)N/N=C/c1cccc([N+](=O)[O-])c1 the results were PfGluPho inh 112*, Exocytosis inh 1, ABHD5 PLIN5 PPI -5, HKDC1 inh 17, PfGluPho conf 69*, Diaph ctr 10uM 59* and Diaph ctr 30uM 48.
NC(Cc1ccccc1)c1csc(Nc2ccc(C(=O)c3ccccc3)cc2)n1 (configuration not stated) was read as Exocytosis inh 11 and ABHD5 PLIN5 PPI 9.
For CCOc1ccc2ccccc2c1/C=N/NC(=O)CC1(C)OCCCO1 the results were PfGluPho inh 77*, Exocytosis inh -6, ABHD5 PLIN5 PPI 4, HKDC1 inh -9, PfGluPho conf 57*, Diaph ctr 10uM 60* and Diaph ctr 30uM 55*.
`Cc1c(N)cc2c(c1N)C(C)(C)CC2(C)C` gave PfGluPho inh 83*, Exocytosis inh 9, ABHD5 PLIN5 PPI -9, HKDC1 inh 24 and PfGluPho conf 46.
Screening CC(C)c1ccc(C2CC(=O)N3CN(Cc4ccco4)CSC3=C2C#N)cc1 (configuration not stated) returned PfGluPho inh 61*, Exocytosis inh 21, ABHD5 PLIN5 PPI -6, HKDC1 inh 17 and PfGluPho conf 16.
Screening COc1ccc(CCNC(=O)CCC(=O)n2ncc3ccc(Cl)cc32)cc1OC returned PfGluPho inh -7, Exocytosis inh 2, ABHD5 PLIN5 PPI 3 and HKDC1 inh -1.
`CCc1ccc(NC(=O)CSc2nnnn2C)cc1` gave PfGluPho inh -2, Exocytosis inh -15, ABHD5 PLIN5 PPI -2 and HKDC1 inh 2.
CCOC(=O)CSc1nc(C)cc(=O)[nH]1 was read as PfGluPho inh -16, Exocytosis inh -2, ABHD5 PLIN5 PPI -4 and HKDC1 inh -8.
Screening Cc1ccc(Cc2c(-c3ccc(F)cc3)nc3ccc(Cl)cn23)cc1 returned PfGluPho inh 62*, Exocytosis inh -7, ABHD5 PLIN5 PPI -8 and PfGluPho conf -18.
For CCOC(=O)c1c(C)[nH]c(C)c1C(=O)COC(=O)c1cc2ccccc2cc1O the results were PfGluPho inh 103*, Exocytosis inh 0, ABHD5 PLIN5 PPI -2, HKDC1 inh 0 and PfGluPho conf 5.
For CCOC(=O)c1c(NC(=O)c2ccccc2Cl)sc2c1CCc1ccccc1-2 the results were PfGluPho inh 72*, Exocytosis inh 2, ABHD5 PLIN5 PPI -9, HKDC1 inh -1 and PfGluPho conf 28.
Screening COc1ccc2cc(C(=O)/C=C/c3cc(OC)c(O)c(OC)c3)ccc2c1 returned PfGluPho inh 29, Exocytosis inh 39, ABHD5 PLIN5 PPI 8 and HKDC1 inh 5.
`Cc1nnc(N/N=C/c2ccc(-c3ccc(Br)cc3)o2)n1N` gave PfGluPho inh 61*, Exocytosis inh 1, ABHD5 PLIN5 PPI -22, HKDC1 inh 5 and PfGluPho conf 48.
CC(C)NC(=O)C(C)Oc1ccc(S(=O)(=O)NCc2ccc3c(c2)OCO3)cc1 (configuration not stated) was read as PfGluPho inh 0, Exocytosis inh -1, ABHD5 PLIN5 PPI -9 and HKDC1 inh -2.

Screening results: PubChem BioAssay, several laboratories
